Assay outcomes: PubChem, Sanford-Burnham Center for Chemical Genomics
Diaphorase inh: counter-screen for diaphorase-based assays: diaphorase inhibitors and chemical oxidizers; actives 0.69% (n = 190,000); AID 1217; inhibition, % at 20 µM; diaphorase resazurin-to-resorufin fluorescence, NADH, 16 min; bacterial (C. kluyveri) enzyme, not human;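 active = primary screen inhibition at 20 µM above a set limit, cut at about 50% in these data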;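 note: plate controls were DMSO with full reaction for no effect and wells lacking NADH for full effect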
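Assay system: diaphorase enzyme from Clostridium kluyveri; Input: enzyme working solution with 0.14 U/mL diaphorase; Timing: 16 min at room temperature; Technique: resorufin fluorescence, excitation 544 nm, emission 590 nm; Benchmarks: positive control minus NADH, DMSO neutral control.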
FLuc inh counter: inhibits firefly luciferase, flagging false hits in luciferase inhibition screens; P08659; ATPLite firefly luciferase biochemical luminescence, 10 min; inhibition, % at 10 µM; actives 1.5% (n = 200,000);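 active = inhibition above about 50% when tested at 10 µM, limit read from the data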
Target sequence (P08659 whole entry, looked up): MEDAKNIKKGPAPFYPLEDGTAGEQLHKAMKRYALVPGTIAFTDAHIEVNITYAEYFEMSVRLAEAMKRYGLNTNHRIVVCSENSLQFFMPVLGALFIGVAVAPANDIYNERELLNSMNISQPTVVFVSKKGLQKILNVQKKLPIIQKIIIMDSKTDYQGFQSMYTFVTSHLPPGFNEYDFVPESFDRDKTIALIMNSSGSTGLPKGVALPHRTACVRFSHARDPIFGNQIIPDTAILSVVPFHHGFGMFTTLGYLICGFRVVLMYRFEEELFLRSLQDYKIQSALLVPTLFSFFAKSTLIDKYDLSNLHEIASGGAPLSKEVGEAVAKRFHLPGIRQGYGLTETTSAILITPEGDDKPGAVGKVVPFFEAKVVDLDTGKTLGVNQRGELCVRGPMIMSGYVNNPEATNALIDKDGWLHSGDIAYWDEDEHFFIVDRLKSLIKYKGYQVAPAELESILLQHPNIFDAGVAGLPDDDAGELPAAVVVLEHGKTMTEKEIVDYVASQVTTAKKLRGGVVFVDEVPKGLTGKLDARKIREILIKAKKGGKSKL
Diaphorase act: activates diaphorase or chemically reduces, flagging diaphorase assay artifacts | actives 0.005% (n = 190,000) | Diaphorase/resazurin coupled assay, resorufin fluorescence, 16 min; active compounds read high; 1 = vehicle wells, 0 = NADH-free wells | activation factor at 20 µM;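 active = diaphorase activity raised at least twofold by the compound at 20 µM; inactive = activation factor below 2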
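Material: bacterial diaphorase enzyme (C. kluyveri); amount: enzyme 0.07 U/mL final; reagent: NADH substrate 0.114 mM plus resazurin dye 0.1 mM, final; doses: single compound dose of 20 µM, 1% DMSO final; timing: 16 min enzyme reaction, ambient temperature; measured by: fluorescence of resorufin, 544 nm excitation, 590 nm emission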
FLuc act counter: firefly luciferase counter-screen for stimulation assays | P08659 | ATPlite luciferase biochemical, luminescence, 10 min; 0 = ATP-free wells, 1 = DMSO control | activation factor at 10 µM | 200,000 tested, under 10 active;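 active = luciferase activation factor, scaled between plate controls, of at least 2 with compound at 10 µM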
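System: Luciferase/luciferin detection reagent, cell-free biochemical luciferase assay | Medium: PBS buffer for ATP | Dosing: Test compounds dosed from 2 mM stocks in 100% DMSO | Timing: 10 min at ambient temperature | Signal: Luminescence measurement of luciferase light output | Evaluation: Luciferase activation, seen as luminescence increase over controls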
G6PDH CS: counter-screen for G6PDH assay hits: L. mesenteroides G6PDH inhibition | Purified L. mesenteroides G6PDH, diaphorase/resazurin coupled fluorescence, 45 min | inhibition, % at 5 µM | actives 0.12% (n = 200,000); in the data active = inhibition above about 50%
Numbers without * were called inactive; nt = not tested or not shown. The list is not random: actives were taken first. Their share in the collection is about 2.3%.

SMILES	Diaphorase inh	FLuc inh counter	Diaphorase act	FLuc act counter	G6PDH CS
O=S(=O)(Cc1ccccc1)Cc1cnc(Cl)s1	13	-9	0.9	1.1	-1
O=C(c1cc(-c2ccc(Cl)cc2Cl)on1)N1CCOCC1	-3	73*	1	0.3	10
Cc1ccc(-c2cc(=O)c3cc(Cl)ccc3[nH]2)cc1	-5	57*	1	0.4	8
CC(=O)c1cnc2cc(-c3ccc(Cl)cc3)nn2c1C	12	13	0.9	0.9	7
Nc1nn2c(-c3ccccc3)cc(=O)[nH]c2c1N=Nc1ccc(O)cc1	54*	31	0.5	0.7	24
Cc1nnc(SCC(=O)Nc2cc(-c3cc(C)c(C)cc3C)nn2-c2ccccc2)s1	23	-6	0.8	1.1	-2
CC(C)N1CCc2c(sc(NC(=O)c3cc4cc([N+](=O)[O-])ccc4s3)c2C(N)=O)C1	67*	2	0.3	1	-4
O=C1C2N=NN(CC(=O)N3N=C(c4ccccc4)CC3c3ccc([N+](=O)[O-])cc3)C2C(=O)N1c1ccccc1 (configuration not stated)	12	-6	0.9	1.1	6
c1ccc(-c2n[nH]c3ccccc23)cc1	6	-2	0.9	1	24
CC(C)c1ccc(/C=C/C(=O)Nc2nncs2)cc1	9	59*	0.9	0.4	-2
Oc1ccccc1CNc1cnc2ccccc2c1	18	4	0.8	1	8
Cc1nc2cc(NC(=O)NC(C)(C)C)ccc2n1C	0	10	1	0.9	6
c1ccc2oc(C3=NNC(=NC4CC4)SC3)cc2c1	19	79*	0.8	0.2	-4
COc1cc(O)c2c(c1)OC(c1ccc(O)cc1)CC2=O (configuration not stated)	57*	-4	0.4	1	5
Cn1nc(C(=O)NC2=NCCS2)ccc1=O	2	-4	1	1	1
Cc1cccc2nc(=S)n(C(=O)c3ccco3)n12	-4	85*	1	0.2	0
O=C(O)CCn1cc(/C=C2\NC(=S)N(c3ccccc3)C2=O)c(-c2ccc(Br)cc2)n1	23	-4	0.8	1	2
Cc1c(NC(=S)NC(NC(=O)C(C)(C)C)C(Cl)(Cl)Cl)c(=O)n(-c2ccccc2)n1C (configuration not stated)	-10	-1	1.1	1	0
O=C(Nc1cccc(Br)c1)c1cc2ccccc2o1	19	32	0.8	0.7	4
Cc1nn(-c2ccccc2)c(C)c1/C=N/Nc1nc2ccccc2[nH]1	-6	80*	1.1	0.2	-13
Fc1ccc(CSc2nc3ccccc3[nH]2)cc1	6	49	0.9	0.5	0
Cc1ccc(NC2=C/C(=N/S(=O)(=O)c3cccs3)c3ccccc3C2=O)cc1C	11	7	0.9	0.9	32
Oc1c(CN2CCN(c3ccccn3)CC2)cc(Cl)c2cccnc12	53*	-4	0.5	1	-22
Cc1c(C(=O)N2CCCCC2)nn(-c2ccc(Cl)cc2)c(=O)c1C#N	12	-6	0.9	1.1	7
COc1cccc(/C=N/Nc2ncnc(Cl)c2N)c1O	15	68*	0.9	0.3	-6
SMILES	Diaphorase inh	FLuc inh counter	Diaphorase act	FLuc act counter	G6PDH CS
Cc1ccc(N=Cc2c(C)[nH]n(-c3nc4ccccc4[nH]3)c2=O)cc1	8	79*	0.9	0.2	0
Cc1cc2cc(CCNC(=O)c3cccc([N+](=O)[O-])c3)c(=O)[nH]c2cc1C	36	-3	0.6	1	-2
COc1ccc2c(c1OC)C(=O)N1c3ccccc3SC21 (configuration not stated)	0	54*	1	0.5	10
Cc1ccoc1C(=O)Nc1ccc(CC(=O)O)cc1	14	57*	0.9	0.4	3
O=C(c1ccco1)n1c(=S)nc2ccccn21	-17	68*	1.2	0.3	5
COc1cccc(/C=N/Nc2ncnc(N)c2[N+](=O)[O-])c1OC	7	78*	0.9	0.2	5
COc1c(/C=N/NC(=O)c2ccccc2O)c(CCN(C)C(C)=O)cc2c1OCO2	6	85*	0.9	0.2	18
NC(=S)Nc1nc2ccccc2s1	-4	8	1	0.9	2
COc1cccc(/C=N/Nc2nccnc2Cl)c1O	39	84*	0.6	0.2	10
O=C(c1cccs1)N1CCc2c([nH]c3ccccc23)C1c1ccccn1 (configuration not stated)	50*	-2	0.5	1	12
Cc1nc(-c2ccccc2)sc1-c1ccnn1C	18	57*	0.8	0.4	1
CCOc1cc(/C=N/NC(=O)c2cc(-c3cccnc3)nc3ccccc23)ccc1O	11	0	0.9	1	-5
O=[N+]([O-])c1cc(/C=N/n2c(-c3cccnc3)n[nH]c2=S)ccc1Cl	51*	3	0.5	1	2
Cc1ccc(OCC(=O)NNC(=O)c2cccnc2)cc1C	13	-2	0.9	1	10
Oc1ccc2ccccc2c1C=NC1CCCCC1	52*	8	0.5	0.9	30
Cc1ccnc(NC(=O)/C=C/c2ccccc2[N+](=O)[O-])c1	14	73*	0.9	0.3	5
Clc1ccccc1-c1nnc(-c2cccs2)o1	4	57*	1	0.4	-1
COc1cc2c(cc1NC(=O)Nc1ccc(C)cc1)oc1ccccc12	12	-6	0.9	1.1	-3
Cc1ccccc1-c1cc(-c2ccccc2O)on1	14	36	0.9	0.6	4
Oc1ccc(CN2CCN(c3ccccc3)CC2)c2cccnc12	66*	-5	0.3	1	19
O=C(CC1Sc2ccccc2NC1=O)NCc1ccc(Cl)cc1 (configuration not stated)	-8	-6	1.1	1.1	5
O=C(COc1ccc(CO)cc1Cl)Nc1ccc(F)cc1	3	72*	1	0.3	12
COc1ccc(-c2nc3nc(C)cc(C)n3n2)cc1	15	59*	0.9	0.4	-8
COc1ccc(NC(=O)c2ccccn2)cc1	4	90*	1	0.1	-1
Cn1c(SCC(=O)N2CCOCC2)nnc1-c1ccc(Cl)cc1Cl	11	-6	0.9	1.1	1
CN1C(=O)/C(=C/c2ccc(-c3ccccc3[N+](=O)[O-])o2)SC1=Nc1ccc(Cl)c(C(=O)O)c1	44	1	0.6	1	1
CCOC(=O)N1CCN(C(=O)CCl)CC1	29	-2	0.7	1	8
COc1cc(OC)cc(C(=O)NC(=S)Nc2ccc(Cl)c(C(=O)O)c2)c1	28	-8	0.7	1.1	-2
